Experimental data reported in ChEMBL document CHEMBL1828568, “Novel imaging agents for β-amyloid plaque based on the N-benzoylindole core” (Bioorg Med Chem Lett, 2011).

Test: Displacement of [125I]TZDM from amyloid beta (1 to 40) aggregates after 2 hrs by gamma counting
How it was run: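 Competition binding against [125I]TZDM as radiolabeled standard, using Aβ1–40 aggregates; run in triplicate, results as mean ± SD.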

Row | Structure (SMILES) | Ki [nM]
1 | COc1ccc2c(ccn2C(=O)/C=C/c2ccccc2)c1 | 68.2
2 | COc1ccc(/C=C/C(=O)n2ccc3ccccc32)cc1 | 27.3
